Columns and labels:
Format in all cases: functional
[1] = tested on: Enterococcus faecalis; experiment: Antibacterial activity against vancomycin-susceptible Enterococcus faecalis clinical isolate by broth microdilution method
Procedure, shortened: (§1)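 MICs by CLSI broth microdilution in frozen trays pre-loaded with serial dilutions of each agent. Quality-control strains run in parallel: E. faecalis ATCC 29212 and ATCC 51299, S. aureus ATCC 29213, S. pneumoniae ATCC 49619. Comparator susceptibility categories follow CLSI breakpoints. Methicillin resistance in staphylococci assigned from the oxacillin MIC.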

[2] = tested on: Enterococcus faecalis; experiment: Antibacterial activity against vancomycin- and teichoplanin-nonsusceptible Enterococcus faecalis clinical isolate by broth microdilution method; procedure, shortened: as §1
[3] = tested on: Enterococcus faecalis; experiment: Antibacterial activity against vancomycin-resistant and teichoplanin-susceptible Enterococcus faecalis clinical isolate by broth microdilution method; procedure, shortened: as §1
[4] = tested on: Enterococcus faecium; experiment: Antibacterial activity against vancomycin-susceptible Enterococcus faecium clinical isolate by broth microdilution method
Procedure, shortened: (§2)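 MIC by CLSI broth microdilution in frozen microtiter trays holding serial dilutions of each agent, prepared from standard laboratory powders. E. faecalis ATCC 29212 and ATCC 51299, S. aureus ATCC 29213 and S. pneumoniae ATCC 49619 run in parallel as quality-control strains. Comparator susceptibility interpreted with CLSI breakpoints.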

[5] = tested on: Enterococcus faecium; experiment: Antibacterial activity against vancomycin- and teichoplanin-nonsusceptible Enterococcus faecium clinical isolate by broth microdilution method; procedure, shortened: as §1
[6] = tested on: Enterococcus faecium; experiment: Antibacterial activity against vancomycin-resistant and teichoplanin-susceptible Enterococcus faecium clinical isolate by broth microdilution method; procedure, shortened: as §1
[7] = tested on: Streptococcus pyogenes; experiment: Antibacterial activity against Streptococcus pyogenes clinical isolate by broth microdilution method; procedure, shortened: as §2
[8] = tested on: Streptococcus agalactiae; experiment: Antibacterial activity against Streptococcus agalactiae clinical isolate by broth microdilution method; procedure, shortened: as §2
[9] = Antibacterial activity against Streptococcus sp. Group C clinical isolate by broth microdilution method; procedure, shortened: as §2
[10] = tested on: Streptococcus sp.; experiment: Antibacterial activity against Streptococcus sp. Group F clinical isolate by broth microdilution method
Procedure, shortened: (§3)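 MIC by CLSI broth microdilution in frozen microtiter trays holding serial dilutions of each agent, prepared from standard laboratory powders. Comparator susceptibility interpreted with CLSI breakpoints.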

[11] = Antibacterial activity against Streptococcus sp. Group G clinical isolate by broth microdilution method; procedure, shortened: as §2
[12] = tested on: Streptococcus equinus; experiment: Antibacterial activity against Streptococcus bovis clinical isolate by broth microdilution method; procedure, shortened: as §2
[13] = tested on: Streptococcus constellatus; experiment: Antibacterial activity against Streptococcus constellatus clinical isolate by broth microdilution method; procedure, shortened: as §2
[14] = tested on: Streptococcus intermedius; experiment: Antibacterial activity against Streptococcus intermedius clinical isolate by broth microdilution method; procedure, shortened: as §2
[15] = tested on: Streptococcus mitis; experiment: Antibacterial activity against Streptococcus mitis clinical isolate by broth microdilution method; procedure, shortened: as §2
[16] = tested on: Streptococcus oralis; experiment: Antibacterial activity against Streptococcus oralis clinical isolate by broth microdilution method; procedure, shortened: as §2
[17] = tested on: Streptococcus sanguinis; experiment: Antibacterial activity against Streptococcus sanguinis clinical isolate by broth microdilution method; procedure, shortened: as §2
[18] = tested on: Streptococcus sp.; experiment: Antibacterial activity against Streptococcus sp. clinical isolate by broth microdilution method; procedure, shortened: as §3
[19] = tested on: Streptococcus pneumoniae; experiment: Antibacterial activity against penicillin susceptible Streptococcus pneumoniae clinical isolate by broth microdilution method; procedure, shortened: as §1
[20] = tested on: Streptococcus pneumoniae; experiment: Antibacterial activity against penicillin intermediate Streptococcus pneumoniae clinical isolate by broth microdilution method; procedure, shortened: as §1
[21] = tested on: Streptococcus pneumoniae; experiment: Antibacterial activity against penicillin resistant Streptococcus pneumoniae clinical isolate by broth microdilution method; procedure, shortened: as §1

CC1(C)S[C@@H]2[C@H](NC(=O)[C@H](N)c3ccccc3)C(=O)N2[C@H]1C(=O)O [AMPICILLIN]
> 128 µg/mL: MIC90 [4] | MIC90 [5]
128 µg/mL: MIC50 [4] | MIC50 [5] | MIC50 [6]
2 µg/mL: MIC90 [2]
0.5 µg/mL: MIC [3]
1 µg/mL: MIC50 [1] | MIC90 [1] | MIC50 [2]

C[C@H]1COc2c(N3CCN(C)CC3)c(F)cc3c(=O)c(C(=O)O)cn1c23.C[C@H]1COc2c(N3CCN(C)CC3)c(F)cc3c(=O)c(C(=O)O)cn1c23.O [LEVOFLOXACIN]
1 µg/mL: MIC90 [7] | MIC90 [8] | MIC90 [12] | MIC90 [13] | MIC90 [14] | MIC90 [15] | MIC90 [16] | MIC90 [17] | MIC90 [18] | MIC50 [19] | MIC90 [19] | MIC90 [20] | MIC90 [21]
0.5 µg/mL: MIC50 [7] | MIC50 [8] | MIC50 [9] | MIC90 [9] | MIC50 [10] | MIC90 [10] | MIC50 [11] | MIC90 [11] | MIC50 [12] | MIC50 [13] | MIC50 [14] | MIC50 [15] | MIC50 [16] | MIC50 [17] | MIC50 [18] | MIC50 [20] | MIC50 [21]

— ChEMBL document CHEMBL1255376, “Comparative surveillance study of telavancin activity against recently collected gram-positive clinical isolates from across the United States” (2008)
